Results from ChEMBL document CHEMBL1938297, “Synthesis, radiofluorination and pharmacological evaluation of a fluoromethyl spirocyclic PET tracer for central σ1 receptors and comparison with fluoroalkyl homologs” (Bioorg Med Chem, 2012).

Tested on: Femur
Experiment: Biodistribution in CD1 mouse femur at 300 kBq, iv after 120 mins by gamma counting
Type: ADME, organism-based
Conditions: in vivo, 2 h
Summary of the method: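 Female CD-1 mice received [18F]1 (300 kBq) i.v.; 3–6 animals per time point anesthetized at 5, 30, 60 or 120 min p.i., blood and urine collected, animals euthanized by cervical dislocation, organs dissected and weighed. Radioactivity counted in a calibrated gamma counter; % ID/g = tissue counts / initial dose counts / tissue weight; means with SD.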

## [18F]CC1OC2(CCN(Cc3ccccc3)CC2)c2ccccc21 (stereo unspecified)
  Drug uptake: 1.92 % ID/g
